Test results reported in ChEMBL document CHEMBL4038284, “Synthesis of novel quinoline-based 4,5-dihydro-1H-pyrazoles as potential anticancer, antifungal, antibacterial and antiprotozoal agents” (Eur J Med Chem, 2017).
The source made the active and inactive calls. The rule behind the calls is not given here.

What was measured:
UO-31 [1] = experiment: Growth inhibition of human UO31 cells at 10 uM incubated for 48 hrs by sulforhodamine B assay; type: functional, cell-based
In short: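 NCI-60 single-dose screen at 10 µM for 48 h. Cells were grown in RPMI-1640 with 5% FBS and 2 mM L-glutamine and preincubated 24 h before compound. Time-zero plates were TCA-fixed at compound addition. After exposure, cells were TCA-fixed, stained with SRB and read at 515 nm. Percentage growth was calculated against time-zero and untreated-control absorbances.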

Cryptococcus neoformans = experiment: Growth inhibition of Cryptococcus neoformans ATCC 32264 at 7.8 ug/ml incubated for 48 hrs under dark condition by broth microdilution method relative to control; type: functional; conditions: ATCC 32264, 48 h, read-out: GI
In short: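 CLSI M27-A3 broth microdilution in RPMI-1640, DMSO ≤1%. Inoculum 1-5 × 10^3 CFU/mL. Incubated 48 h at 30 °C, dark. % inhibition = 100 − (OD405 test − sterility control)/(OD405 growth control − sterility control), with growth and sterility control wells. Triplicate.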

NCI/ADR-RES = experiment: Growth inhibition of human NCI/ADR-RES cells incubated for 48 hrs by sulforhodamine B assay; type: functional; conditions: read-out: LC50 (the source's name)
In short: (§1)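 NCI 60-line screen. Cells in RPMI-1640 with 5% FBS and 2 mM L-glutamine, preincubated 24 h, then time-zero plates TCA-fixed. Compounds from DMSO stocks given at five final concentrations (100, 10, 1.0, 0.1, 0.01 µM) for 48 h at 37 °C, 5% CO2. Cells fixed with 10% TCA, SRB-stained, read at 515 nm. GI50 is the concentration giving 50% lower net protein increase versus control.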

U-251 = experiment: Growth inhibition of human U251 cells incubated for 48 hrs by sulforhodamine B assay; type: functional; conditions: U-251, 48 h
In short: (§2)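 NCI-60 panel cells grown in RPMI-1640 with 5% FBS and 2 mM L-glutamine, preincubated 24 h at 37 °C/5% CO2. Time-zero plates were TCA-fixed at compound addition. DMSO stocks were diluted in medium and tested at five final concentrations (100, 10, 1.0, 0.1, 0.01 µM) for 48 h. Cells were TCA-fixed, stained with SRB and read at 515 nm. GI50 = 50% lower net protein increase versus control.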

Malme-3M = experiment: Growth inhibition of human MALME-3M cells incubated for 48 hrs by sulforhodamine B assay; type: functional
In short: (§3)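 Five-dose NCI SRB assay at 100, 10, 1.0, 0.1 and 0.01 μM for 48 h at 37 °C, 5% CO2. Medium was RPMI-1640 with 5% FBS and 2 mM glutamine. Time-zero plates were TCA-fixed at compound addition, A515 read after SRB staining. GI50 was solved from [(Ti−Tz)/(C−Tz)]×100 = 50. Values beyond the tested range are given as > or <.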

KM12 = experiment: Growth inhibition of human KM12 cells incubated for 48 hrs by sulforhodamine B assay; type: functional; conditions: KM12, 48 h; in short: as §3
Hs-578T = experiment: Growth inhibition of human Hs578T cells incubated for 48 hrs by sulforhodamine B assay; type: functional; in short: as §3
OVCAR-5 = experiment: Growth inhibition of human OVCAR5 cells incubated for 48 hrs by sulforhodamine B assay; type: functional; conditions: OVCAR-5, 48 h; in short: as §1
NCI-H460 = experiment: Growth inhibition of human NCI-H460 cells incubated for 48 hrs by sulforhodamine B assay; type: functional; conditions: NCI-H460, 48 h; in short: as §3
UO-31 [2] = experiment: Growth inhibition of human UO31 cells incubated for 48 hrs by sulforhodamine B assay; type: functional; conditions: UO-31, 48 h; in short: as §2
HCT-116 = experiment: Growth inhibition of human HCT116 cells incubated for 48 hrs by sulforhodamine B assay; type: functional; conditions: HCT-116, 48 h
In short: (§4)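 NCI five-dose SRB assay (100, 10, 1.0, 0.1, 0.01 µM) with 48 h exposure in RPMI-1640 with 5% FBS and 2 mM L-glutamine. Cells fixed with TCA and stained with SRB, read at 515 nm. GI50 is the concentration where [(Ti−Tz)/(C−Tz)]×100 = 50.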

A549 = experiment: Growth inhibition of human A549/ATCC cells incubated for 48 hrs by sulforhodamine B assay; type: functional; conditions: A549, 48 h; in short: as §1
K562 = experiment: Growth inhibition of human K562 cells incubated for 48 hrs by sulforhodamine B assay; type: functional; conditions: K562, 48 h; in short: as §1
NCI-H522 = experiment: Growth inhibition of human NCI-H522 cells incubated for 48 hrs by sulforhodamine B assay; type: functional; conditions: NCI-H522, 48 h; in short: as §1
UACC-257 = experiment: Growth inhibition of human UACC257 cells incubated for 48 hrs by sulforhodamine B assay; type: functional; conditions: UACC-257, 48 h; in short: as §2
SW-620 = experiment: Growth inhibition of human SW620 cells incubated for 48 hrs by sulforhodamine B assay; type: functional; conditions: SW-620, 48 h; in short: as §2
MCF7 = experiment: Growth inhibition of human MCF7 cells incubated for 48 hrs by sulforhodamine B assay; type: functional; conditions: MCF7, 48 h; in short: as §1
HOP-92 = experiment: Growth inhibition of human HOP92 cells incubated for 48 hrs by sulforhodamine B assay; type: functional; conditions: HOP-92, 48 h; in short: as §3
A498 = experiment: Growth inhibition of human A498 cells incubated for 48 hrs by sulforhodamine B assay; type: functional; conditions: A498, 48 h; in short: as §1
DU-145 = experiment: Growth inhibition of human DU145 cells incubated for 48 hrs by sulforhodamine B assay; type: functional; conditions: DU-145, 48 h; in short: as §4
NCI-H322M = experiment: Growth inhibition of human NCI-H322M cells incubated for 48 hrs by sulforhodamine B assay; type: functional; in short: as §3
SK-OV-3 = experiment: Growth inhibition of human SKOV3 cells incubated for 48 hrs by sulforhodamine B assay; type: functional; conditions: SK-OV-3, 48 h; in short: as §1
T47D = experiment: Growth inhibition of human T47D cells incubated for 48 hrs by sulforhodamine B assay; type: functional; in short: as §2
SF-295 = experiment: Growth inhibition of human SF295 cells incubated for 48 hrs by sulforhodamine B assay; type: functional; conditions: SF-295, 48 h; in short: as §3
BT-549 = experiment: Growth inhibition of human BT549 cells incubated for 48 hrs by sulforhodamine B assay; type: functional; conditions: BT-549, 48 h; in short: as §4
SK-MEL-5 = experiment: Growth inhibition of human SK-MEL-5 cells incubated for 48 hrs by sulforhodamine B assay; type: functional; conditions: SK-MEL-5, 48 h; in short: as §1
EKVX = experiment: Growth inhibition of human EKVX cells incubated for 48 hrs by sulforhodamine B assay; type: functional; in short: as §4
[3] = read-out: LC50 (the source's name)

For `COc1ccc(C2=NN(c3ccc(Cl)cc3)C(c3cccc(Nc4ccnc5cc(Cl)ccc45)c3)C2)cc1` (configuration not stated), the “growth inhibition (GI)” value (UO-31 [1]) was “inactive” and the inhibition of growth at 7.8 µg/mL (Cryptococcus neoformans) was 10.1%.
For `COc1cccc2c1C(=O)c1c(O)c3c(c(O)c1C2=O)C[C@@](O)(C(=O)CO)C[C@@H]3O[C@H]1C[C@H](N)[C@H](O)[C@H](C)O1` [DOXORUBICIN], the CC50 (NCI/ADR-RES) was 100 µM, the GI50 (U-251) was 0.04 µM and the GI50 (Malme-3M) was 0.12 µM. It also gave a GI50 (KM12) of 0.27 µM, a GI50 (Hs-578T) of 0.33 µM and a GI50 (OVCAR-5) of 0.41 µM. It also gave a CC50 (OVCAR-5; [3]) of 100 µM, a GI50 (NCI-H460) of 0.02 µM and a GI50 (UO-31 [2]) of 0.49 µM. For the same compound, the GI50 (HCT-116) was 0.08 µM, the GI50 (A549) was 0.06 µM and the GI50 (K562) was 0.19 µM. The CC50 (K562; [3]) was 100 µM, the GI50 (NCI-H522) was 0.03 µM and the CC50 (NCI-H522; [3]) was 2.8 µM. The GI50 (UACC-257) was 0.14 µM, the GI50 (SW-620) was 0.09 µM and the GI50 (MCF7) was 0.04 µM. It also gave a CC50 (MCF7; [3]) of 64.1 µM, a GI50 (HOP-92) of 0.1 µM and a GI50 (A498) of 0.1 µM. For the same compound, the CC50 (A498; [3]) was 1.9 µM, the GI50 (DU-145) was 0.11 µM and the CC50 (DU-145; [3]) was 100 µM. For the same compound, the GI50 (NCI-H322M) was 0.54 µM, the GI50 (SK-OV-3) was 0.22 µM and the CC50 (SK-OV-3; [3]) was 100 µM. The GI50 (T47D) was 0.06 µM, the GI50 (SF-295) was 0.1 µM and the GI50 (BT-549) was 0.23 µM. It also gave a GI50 (SK-MEL-5) of 0.08 µM, a CC50 (SK-MEL-5; [3]) of 0.49 µM and a GI50 (EKVX) of 0.41 µM.
With `COc1ccc(C2=NN(c3ccccc3)C(c3cccc(Nc4ccnc5cc(Cl)ccc45)c3)C2)cc1` (configuration not stated) the “growth inhibition (GI)” value (UO-31 [1]) was “inactive” and the inhibition of growth at 7.8 µg/mL (Cryptococcus neoformans) was 4.41%.
